Measured values taken from ChEMBL document CHEMBL1154667, “Synthesis of 3beta, 7alpha, 11alpha-trihydroxy-pregn-21-benzylidene-5-en-20-one derivatives and their cytotoxic activities” (2009).

Experiment: Cytotoxicity against human EC109 cells at 50 ug/ml after 48 hrs by MTT assay
Format: functional
Details: ECa-109, 48 h
Method in brief: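 EC109 cells grown in RPMI-1640 with 10% fetal calf serum, penicillin and streptomycin at 37 °C in 5% CO2. Seeded at 7000 cells/well; compound diluted in medium added next day for 48 h. MTT (0.5 mg/mL in PBS) then added for a further 4 h, formazan dissolved in DMSO, absorbance read at 570 nm.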

Q: With `C[C@]12C[C@@H](O)[C@H]3[C@@H]([C@H](O)C=C4C[C@@H](O)CC[C@@]43C)[C@@H]1CC[C@@H]2C(=O)/C=C/c1ccccc1` as the compound, how does the inhibition at 50 µg/mL read?
A: 59.8%

Q: Which inhibition at 50 µg/mL does the source give for `C=C1C(=O)[C@]23[C@H](O)[C@H]1CC[C@H]2[C@@]12CO[C@]3(O)[C@@H](O)[C@@H]1C(C)(C)CC[C@@H]2O` [ORIDONIN] here?
A: 94.7%

Q: With `CN(C)c1ccc(/C=C/C(=O)[C@H]2CC[C@H]3[C@H]4[C@H]([C@H](O)C[C@]23C)[C@@]2(C)CC[C@H](O)CC2=C[C@H]4O)cc1` as the compound, how does the inhibition at 50 µg/mL read?
A: 39%

Q: For `C[C@]12C[C@@H](O)[C@H]3[C@@H]([C@H](O)C=C4C[C@@H](O)CC[C@@]43C)[C@@H]1CC[C@@H]2C(=O)/C=C/c1ccc(F)cc1`, which inhibition at 50 µg/mL is on record?
A: 76.8%

Q: With `C[C@]12C[C@@H](O)[C@H]3[C@@H]([C@H](O)C=C4C[C@@H](O)CC[C@@]43C)[C@@H]1CC[C@@H]2C(=O)/C=C/c1ccc(N)cc1` as the compound, how does the inhibition at 50 µg/mL read?
A: 50.2%

Q: With `COc1cc(OC)c(/C=C/C(=O)[C@H]2CC[C@H]3[C@H]4[C@H]([C@H](O)C[C@]23C)[C@@]2(C)CC[C@H](O)CC2=C[C@H]4O)c(OC)c1` as the compound, how does the inhibition at 50 µg/mL read?
A: 35.3%

Q: Which inhibition at 50 µg/mL does the source give for `C[C@]12C[C@@H](O)[C@H]3[C@@H]([C@H](O)C=C4C[C@@H](O)CC[C@@]43C)[C@@H]1CC[C@@H]2C(=O)/C=C/c1ccc(Cl)cc1` here?
A: 80.2%

Q: Which inhibition at 50 µg/mL does the source give for `C[C@]12C[C@@H](O)[C@H]3[C@@H]([C@H](O)C=C4C[C@@H](O)CC[C@@]43C)[C@@H]1CC[C@@H]2C(=O)/C=C/c1ccc(O)cc1` here?
A: 45.7%

Q: For `CC(=O)[C@H]1CC[C@H]2[C@@H]3CC=C4C[C@@H](O)CC[C@]4(C)[C@H]3CC[C@]12C` [PREGNENOLONE], which inhibition at 50 µg/mL is on record?
A: 13.6%

Q: Which inhibition at 50 µg/mL does the source give for `COc1ccc(/C=C/C(=O)[C@H]2CC[C@H]3[C@H]4[C@H]([C@H](O)C[C@]23C)[C@@]2(C)CC[C@H](O)CC2=C[C@H]4O)cc1` here?
A: 55.3%

Q: Which inhibition at 50 µg/mL does the source give for `CC(=O)[C@H]1CC[C@H]2[C@H]3[C@H]([C@H](O)C[C@]12C)[C@@]1(C)CC[C@H](O)CC1=C[C@H]3O` here?
A: 21.7%

Q: For `C[C@]12C[C@@H](O)[C@H]3[C@@H]([C@H](O)C=C4C[C@@H](O)CC[C@@]43C)[C@@H]1CC[C@@H]2C(=O)/C=C/c1cccc(Cl)c1`, which inhibition at 50 µg/mL is on record?
A: 76.4%

Q: Which inhibition at 50 µg/mL does the source give for `COc1ccccc1/C=C/C(=O)[C@H]1CC[C@H]2[C@H]3[C@H]([C@H](O)C[C@]12C)[C@@]1(C)CC[C@H](O)CC1=C[C@H]3O` here?
A: 47.4%

Q: For `C[C@]12C[C@@H](O)[C@H]3[C@@H]([C@H](O)C=C4C[C@@H](O)CC[C@@]43C)[C@@H]1CC[C@@H]2C(=O)/C=C/c1cccc([N+](=O)[O-])c1`, which inhibition at 50 µg/mL is on record?
A: 72.4%
